The source of these data is ChEMBL document CHEMBL1153459, “Tetrahydropyridine derivatives with inhibitory activity on the production of proinflammatory cytokines: part 1” (Bioorg Med Chem Lett, 2009).

The subject of one assay is Blood. In words: Inhibition of LPS-induced TNFalpha production in human whole blood by immunoassay. In kind it is functional, tissue-based. The essentials: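 Human whole blood from consenting volunteers, 988 µL aliquots, was mixed with compound in DMSO and LPS at a final 10 µg/mL, then incubated 6 h at 37 °C. Samples were chilled and spun, and plasma TNFα was measured by immunoassay. Percent inhibition was taken relative to LPS control after subtracting the unstimulated negative control. IC50 from N = 3–4.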

In assay [1] the test system is Mus musculus. Briefly: Inhibition of LPS-induced TNFalpha production in mouse at 20 mg/kg, po after 1 hr by ELISA. The assay is classed as functional. An outline of the steps:
(§1)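 Mice were fasted overnight with water allowed. Compound was given orally as a suspension in 0.5% CMC at 10 mL/kg. After 30 min, LPS in saline was injected iv at 0.45 mg/10 mL/kg. Heparinized vena cava blood was drawn 1 h later and plasma TNFα measured by ELISA. Percent inhibition was taken versus vehicle/LPS control after subtracting normal mice. N = 5.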
For orientation: In an ELISA, binding on a coated surface is turned into a signal by an enzyme label.

The test system of assay [2] is Mus musculus. In words: Inhibition of LPS-induced TNFalpha production in orally dosed mouse after 1 hr by ELISA. The assay is classed as functional. As to conditions: po, read-out: ID50 (the source's name). The essentials: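 Mice fasted overnight (water allowed), then given compound orally as a suspension in 0.5% CMC at 10 mL/kg; controls received vehicle alone. 30 min later LPS in saline was injected i.v. at 0.45 mg/10 mL/kg; normal mice got saline. After 1 h, heparinised vena cava blood was spun and plasma TNFα measured by ELISA. % inhibition was taken against normal and control mice; ID50 derived. N = 5.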

Assay [3] relates to Mus musculus. In words: Inhibition of LPS-induced TNFalpha production in mouse at 50 mg/kg, po after 1 hr by ELISA. In kind it is functional. The essentials:
as §1

As usually defined, the IC50 is the midpoint of a concentration-inhibition curve. Low values mean higher potency, high ones lower potency. What is called inhibition in vivo is the relative decrease from the control value, in per cent.

In the assay on Blood, `NCc1c[nH]c(-c2ccc(F)cc2)c1-c1ccncc1` came in with a concentration for half-maximal inhibition (IC50) of more than 30 µM.
In the assay on Blood, `Fc1ccc(-c2[nH]cc(CCCN3CCCCC3)c2-c2ccncc2)cc1` yielded an IC50 of 28.4 µM.
Regarding `OC1(c2c[nH]c(-c3ccc(F)cc3)c2-c2ccncc2)CCNCC1`, the IC50 in the assay with Blood was more than 30 µM. The inhibition in vivo at 20 mg/kg in the assay on Mus musculus [1] was -2.7%.
The compound `Fc1ccc(-c2[nH]cc(C3=CCNCC3)c2-c2ccncc2)cc1` gave an IC50 with Blood of 1.86 µM. Further, in the assay on Mus musculus [2], the ED50 is 5.98 mg/kg.
The compound `Fc1ccc(-c2[nH]cc(CCCN3CCOCC3)c2-c2ccncc2)cc1` registered an IC50 in the assay with Blood of more than 30 µM.
In the assay with Blood, `Fc1ccc(-c2[nH]cc(CCCN3CCN(Cc4ccccc4)CC3)c2-c2ccncc2)cc1` returned an IC50 of more than 30 µM.
In the assay on Blood, `CC(=O)NCCCc1c[nH]c(-c2ccc(F)cc2)c1-c1ccncc1` had a half-inhibitory concentration (IC50) of more than 30 µM.
For the compound `Fc1ccc(-c2[nH]cc(C3CCNCC3)c2-c2ccncc2)cc1`, the IC50 in the assay on Blood came to 2.98 µM. Further, the ED50 in the assay with Mus musculus [2] is 17.9 mg/kg.
For `CNCCCc1c[nH]c(-c2ccc(F)cc2)c1-c1ccncc1`, the IC50 in the assay with Blood was determined as 14.7 µM. In other words, the double-digit micromolar range.
In the assay with Blood, `NCCCc1c[nH]c(-c2ccc(F)cc2)c1-c1ccncc1` registered an IC50 of 4.76 µM.
In the assay with Blood, `CN1CCN(CCCc2c[nH]c(-c3ccc(F)cc3)c2-c2ccncc2)CC1` displayed an IC50 of more than 30 µM.
Same read-out and setting: as for `Fc1ccc(-c2[nH]cc(CCCN3CCNCC3)c2-c2ccncc2)cc1`, the figure is more than 30 µM.
In the case of `Fc1ccc(-c2[nH]cc(CCCN3CCSCC3)c2-c2ccncc2)cc1`, the IC50 with Blood is more than 30 µM.
In the assay on Blood, `NCCCCc1c[nH]c(-c2ccc(F)cc2)c1-c1ccncc1` gave an IC50 of 13.8 µM.
`CN(C)CCCc1c[nH]c(-c2ccc(F)cc2)c1-c1ccncc1` showed an IC50 in the assay with Blood of 22.4 µM.
Take `Fc1ccc(-c2[nH]cc(-c3ccncc3)c2-c2ccncc2)cc1`: the IC50 in the assay with Blood was more than 30 µM. For the same compound, the inhibition in vivo at 50 mg/kg in the assay with Mus musculus [3] was found to be 24.5%.
In the assay on Blood, `C[S+]([O-])c1ccc(-c2nc(-c3ccc(F)cc3)c(-c3ccncc3)[nH]2)cc1` (configuration not stated) [SB-203580] displayed an IC50 of 6.4 µM. Also, the ED50 in the assay on Mus musculus [2] was 27.9 mg/kg.
